Assay results as given in ChEMBL document CHEMBL1159121, “Synthesis, in vitro structure-activity relationship, and in vivo studies of 2-arylthiazolidine-4-carboxylic acid amides as anticancer agents” (Bioorg Med Chem, 2010).
Activity calls are given as the source filed them. The rule behind the calls is not given here.

Key:
[1] = biological target: T1, Lysophosphatidic acid receptor 3 (Homo sapiens) (UniProt Q9UBY5); experiment: Agonist activity at LPA3 expressed in human chem1 cells assessed as intracellular calcium mobilization by FLIPR assay; type: functional, cell-based
T1 sequence (whole entry): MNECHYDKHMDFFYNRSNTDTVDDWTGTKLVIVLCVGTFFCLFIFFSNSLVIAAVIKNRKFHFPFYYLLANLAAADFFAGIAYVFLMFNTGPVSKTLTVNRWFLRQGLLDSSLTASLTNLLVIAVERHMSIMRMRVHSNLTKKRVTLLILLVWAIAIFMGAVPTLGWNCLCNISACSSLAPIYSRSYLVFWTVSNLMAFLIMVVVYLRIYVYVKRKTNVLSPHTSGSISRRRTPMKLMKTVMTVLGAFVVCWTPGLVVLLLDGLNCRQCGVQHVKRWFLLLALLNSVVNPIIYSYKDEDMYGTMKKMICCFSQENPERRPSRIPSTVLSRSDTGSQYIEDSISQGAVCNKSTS
In short: (§1)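 Chem-1 cells stably transfected with LPA1, LPA3 or LPA5, kept in DMEM/10% FBS; Fluo-4 NW loaded. Compound added as an eight-point fourfold serial dilution (top 10 μM), then incubated 10 min at 25 °C. Ca2+ flux read for 180 s on FLIPR, expressed as percentage activation.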

[2] = biological target: T2, Lysophosphatidic acid receptor 1 (Homo sapiens, UniProt Q92633); experiment: Agonist activity at LPA1 expressed in human chem1 cells assessed as intracellular calcium mobilization by FLIPR assay; type: functional, cell-based; in short: as §1
[3] = biological target: Lysophosphatidic acid receptor 5 (Homo sapiens) (UniProt Q9H1C0); experiment: Agonist activity at LPA5 expressed in human chem1 cells assessed as intracellular calcium mobilization by FLIPR assay; type: functional, cell-based; in short: as §1
[4] = biological target: T2, Lysophosphatidic acid receptor 1; experiment: Antagonist activity at LPA1 expressed in human chem1 cells assessed as effect on intracellular calcium mobilization by FLIPR assay; type: functional, cell-based
In short: (§2)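 LPA1-, LPA3- or LPA5-transfected Chem-1 cells, Fluo-4 NW loaded, preincubated 10 min at 25 °C with compound. Dilution series was eight-point, fourfold, top final concentration 10 μM. […] FLIPR Ca2+ signal read for 180 s, percentage inhibition calculated; 50% inhibition was taken as antagonism.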

[5] = Antiproliferative activity against human WM164 cells after 48 hrs by SRB assay; type: functional, cell-based; details: WM164, 48 h
In short: (§3)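 Melanoma lines and control fibroblasts grown at 37 °C, 5% CO2, then exposed to a wide concentration range for 48 h in round-bottom 96-well plates. Fixed with 10% TCA, stained with SRB, protein read at 560 nm. IC50 (50% growth inhibition versus untreated) obtained by nonlinear regression.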

PC-3 = experiment: Antiproliferative activity against human PC3 cells after 96 hrs by SRB assay; type: functional, cell-based; details: PC-3, 96 h
[6] = Cytotoxicity against human fibroblasts after 48 hrs by SRB assay; type: cell-based; details: Fibroblast; in short: as §3
PPC-1 = experiment: Antiproliferative activity against human PPC1 cells after 96 hrs by SRB assay; type: functional, cell-based; details: PPC-1, 96 h
In short: (§4)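 Prostate lines in RPMI1640/10% FBS; RH7777 in DMEM/10% FBS. Cells TCA-fixed, stained with 0.4% SRB, absorbance read at 540 nm. IC50 from nonlinear regression of % survival against concentration.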

RH7777 [7] = experiment: Selectivity ratio of IC50 for rat RH7777 cells to IC50 for human prostate cancer cells
In short: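 Ratio of RH7777 IC50 to the mean IC50 over four prostate lines (DU 145, PC-3, LNCaP, PPC-1). Prostate lines grown in RPMI1640/10% FBS and RH7777 in DMEM/10% FBS. Read by SRB (0.4%) at 540 nm; IC50 by nonlinear regression.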

[8] = Selectivity ratio of IC50 for human fibroblasts to IC50 for human melanoma cells; type: ADME; details: human fibroblasts and human melanoma cells, read-out: Ratio IC50
LNCaP [9] = experiment: Antiproliferative activity against human LNCAP cells after 96 hrs by SRB assay; type: functional, cell-based; in short: as §4
RH7777 [10] = experiment: Cytotoxicity against rat RH7777 cells after 96 hrs by SRB assay; type: cell-based; details: RH7777, 96 h; in short: as §4
[11] = Antiproliferative activity against mouse B16-F1 cells after 48 hrs by SRB assay; type: functional, cell-based; details: B16-F1, 48 h; in short: as §3
A-375 [12] = experiment: Antiproliferative activity against human A375 cells after 48 hrs by SRB assay; type: functional, cell-based; details: A-375, 48 h; in short: as §3
DU-145 = experiment: Antiproliferative activity against human DU145 cells after 96 hrs by SRB assay; type: functional, cell-based; details: DU-145, 96 h; in short: as §4
A-375 [13] = experiment: Cell cycle arrest in human A375 cells by assessed as increase in accumulation at subG1 phase […] by flow cytometry; type: functional, cell-based
A-375 [14] = experiment: Inhibition of human A375 cells colony formation at 2 uM after 7 days by colony-formation assay; type: functional, cell-based
[15] = biological target: T1, Lysophosphatidic acid receptor 3 (Homo sapiens); experiment: Antagonist activity at LPA3 expressed in human chem1 cells assessed as effect on intracellular calcium mobilization by FLIPR assay; type: functional, cell-based; in short: as §2
A-375 [16] = experiment: Inhibition of human A375 cells colony formation at 20 uM after 7 days by colony-formation assay; type: functional
A-375 [17] = experiment: Inhibition of human A375 cells colony formation at 100 uM after 7 days by colony-formation assay; type: functional, cell-based
[18] = biological target: Lysophosphatidic acid receptor 5 (Homo sapiens) (UniProt Q9H1C0); experiment: Antagonist activity at LPA5 expressed in human chem1 cells assessed as effect on intracellular calcium mobilization by FLIPR assay; type: functional, cell-based; in short: as §2
LNCaP [19] = experiment: Cell cycle arrest in human LNCAP cells by assessed as increase in accumulation at subG1 phase […] by flow cytometry; type: functional, cell-based

Lysophosphatidic acid receptor 5 (Homo sapiens), sequence (Q9H1C0 whole entry): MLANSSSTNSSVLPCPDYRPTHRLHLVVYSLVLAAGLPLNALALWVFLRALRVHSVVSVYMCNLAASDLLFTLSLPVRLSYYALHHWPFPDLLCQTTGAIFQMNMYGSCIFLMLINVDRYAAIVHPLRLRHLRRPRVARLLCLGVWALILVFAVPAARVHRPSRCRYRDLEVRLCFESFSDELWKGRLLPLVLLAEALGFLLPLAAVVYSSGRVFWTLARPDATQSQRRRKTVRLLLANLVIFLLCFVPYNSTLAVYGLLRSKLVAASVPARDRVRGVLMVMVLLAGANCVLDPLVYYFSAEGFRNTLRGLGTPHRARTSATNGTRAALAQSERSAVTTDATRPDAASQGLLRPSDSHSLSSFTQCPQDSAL
T2 sequence (Q92633 whole entry): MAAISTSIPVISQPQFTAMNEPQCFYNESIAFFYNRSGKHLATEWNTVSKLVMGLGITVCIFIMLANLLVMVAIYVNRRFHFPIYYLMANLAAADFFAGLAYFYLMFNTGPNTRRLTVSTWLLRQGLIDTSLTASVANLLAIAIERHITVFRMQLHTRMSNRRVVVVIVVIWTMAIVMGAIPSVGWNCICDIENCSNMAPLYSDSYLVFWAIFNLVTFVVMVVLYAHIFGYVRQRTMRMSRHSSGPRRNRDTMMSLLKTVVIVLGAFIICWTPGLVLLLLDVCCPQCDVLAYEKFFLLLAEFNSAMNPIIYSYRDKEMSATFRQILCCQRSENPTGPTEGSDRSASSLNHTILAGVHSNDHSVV

| SMILES | IC50 [5] | IC50 (PC-3) | IC50 [6] | IC50 (PPC-1) | Ratio IC50 (RH7777 [7]) | selectivity ratio [8] | IC50 (LNCaP [9]) | IC50 (RH7777 [10]) | IC50 [11] | IC50 (A-375 [12]) | IC50 (DU-145) | further results |
| --- | --- | --- | --- | --- | --- | --- | --- | --- | --- | --- | --- | --- |
| Cc1noc(-c2ccc(CSCCC(=O)O)cc2)c1NC(=O)OC(C)c1ccccc1Cl (centres undefined) |  |  |  |  |  |  |  |  |  |  |  | Activity [1]: inactive; Activity [2]: inactive; Activity [3]: inactive; IC50 [4]: 46 nM |
| CCCCCCCCCCCCCCCCCCNC(=O)[C@@H]1CSC(c2cc(OC)c(OC)c(OC)c2)N1 (mixture of isomers) | 3000 nM | 4.9 µM | 4.7 µM | 1000 nM | 4.8 | 1 | 1600 nM | 14 µM | 5.9 µM | 4.6 µM | 4.1 µM |  |
| CCCCCCCCCCCCCCCCNC(=O)[C@@H]1CSC(c2cc(OC)c(OC)c(OC)c2)N1 (mixture of isomers) | 700 nM |  | 2.4 µM |  |  | 2 |  |  | 1.6 µM | 1.4 µM |  | Activity [1]: inactive; Activity (A-375 [13]): Dose-dependent effect; Activity [2]: inactive; Activity (A-375 [14]): Active; Activity [3]: inactive; Activity [4]: inactive; Activity [15]: inactive; Activity (A-375 [16]): Active; Activity (A-375 [17]): Active; Activity [18]: inactive; Activity (LNCaP [19]): Dose-dependent effect |
| CC(=O)Nc1ccc(C2N[C@H](C(=O)Nc3ccc(-c4ccccc4)cc3)CS2)cc1 (mixture of isomers) | 4100 nM | 7.6 µM | 33.4 µM | 2900 nM | 2 | 6.3 | 3500 nM | 9.5 µM | 5.7 µM | 6.2 µM | 5 µM |  |
| CCCCCCCCCCCCCCCCNC(=O)[C@@H]1CSC(c2ccc(N(C)C)cc2)N1 (mixture of isomers) | 1500 nM | 6 µM | 21 µM | 400 nM | 3.6 | 6.3 | 1400 nM | 10 µM | 6.7 µM | 1.8 µM | 3.2 µM |  |
| CCCCCCCCCCCCCCCCCCNC(=O)[C@@H]1CSC(c2ccc(OC)c(OC)c2)N1 (mixture of isomers) | 2700 nM | 4.1 µM | 20.3 µM | 900 nM | 3.7 | 2.5 | 2400 nM | 11.8 µM | 14.3 µM | 6.9 µM | 5.5 µM |  |
| CCCCCCCCC/C=C/CCCCCCCNC(=O)[C@@H]1CSC(c2ccc(OC)c(OC)c2)N1 (mixture of isomers) | 1100 nM | 2 µM | 16.3 µM | 300 nM | 8.2 | 8.6 | 800 nM | 9.4 µM | 3.2 µM | 1.4 µM | 1.5 µM |  |
| CCCCCCCCCCCCCCCCNC(=O)[C@@H]1CSC(c2ccccc2NC(C)=O)N1 (mixture of isomers) | 3900 nM | 2.7 µM | 27.8 µM | 1500 nM | 4.4 | 3.9 | 3300 nM | 13.2 µM | 8 µM | 9.3 µM | 4.6 µM |  |
| CCCCCCCCCCCCCCCCNC(=O)[C@@H]1CSC(c2ccc(NC(=O)CCl)cc2)N1 (mixture of isomers) | 5700 nM | 0.9 µM | 25.4 µM | 400 nM | 9.4 | 0.6 | 2000 nM | 9.4 µM | 93.3 µM | 20.4 µM | 0.7 µM |  |
| CCCCCCCCCCCCCCCCNC(=O)[C@@H]1CSC(c2ccccc2OC)N1 (mixture of isomers) | 2400 nM | 7.4 µM | 7.2 µM | 1700 nM | 3.6 | 2.2 | 3600 nM | 17.2 µM | 4.3 µM | 3 µM | 6.5 µM |  |
| CC(=O)Nc1ccc(C2N[C@H](C(=O)Nc3ccc4cc5ccccc5cc4c3)CS2)cc1 (mixture of isomers) | 1400 nM | 0.8 µM | 13.5 µM | 700 nM | 2.5 | 4 | 1700 nM | 2.6 µM | 5.6 µM | 3.1 µM | 0.9 µM |  |
| CCCCCCCCC/C=C\CCCCCCCNC(=O)[C@@H]1CSC(c2ccccc2)N1 (mixture of isomers) | 2400 nM | 2.4 µM | 11.6 µM | 1000 nM | 4.9 | 2.6 | 1600 nM | 8.3 µM | 6 µM | 4.9 µM | 1.8 µM |  |
| CCCCCCCCCCCCCCCCNC(=O)[C@@H]1CSC(c2ccc(NC(C)=O)cc2)N1C(C)=O (mixture of isomers) | 20400 nM | 9 µM | 57.7 µM | 6800 nM | 1.3 | 3.6 | 10600 nM | 13 µM | 15 µM | 12.6 µM | 14.9 µM |  |
| CCCCCCCCCCCCCCCCNC[C@@H]1CSC(c2ccccc2)N1 (mixture of isomers) | 4900 nM | 3.4 µM | 60 µM | 2500 nM | 1.9 | 8 | 3900 nM | 6.2 µM | 4.7 µM | 13 µM | 3.1 µM |  |
| CCCCCCCCCCCCCCCCNC[C@@H]1CSC(c2ccc(NC(C)=O)cc2)N1 (mixture of isomers) | 3200 nM | 4.5 µM | 84.5 µM | 2400 nM | 1.9 | 8.6 | 4700 nM | 7.9 µM | 11.9 µM | 14.4 µM | 4.7 µM |  |
| CCCCCCCC/C=C\CCCCCCCC(=O)OC[C@@H](O)COP(=O)(O)O [LYSOPHOSPHATIDIC ACID] |  |  |  |  |  |  |  |  |  |  |  | EC50 [2]: 31 nM |
